Marks after values point to notes of the source that are not given here.
Experiments:
Swiss albino mice = assay: Antagonism of pentobarbital-induced sleeping time; assay type: in vivo; conditions: 10 μmol kg^−1 i.v.; for Sleep Time: pentobarbital 50 mg kg^−1 i.p. 10 min later, mean ± SEM; for Decrease in Sleep Time: (1−S/C)×100 relative to control, negative = increase; for effect on pentobarbital-induced sleeping time (in words): compared with control group
TRH-R1 [1] = target: T1, TRH-R1 (Mus musculus, UniProt P21761); assay: Signaling; assay type: cell-based
T1 sequence (P21761 1-393): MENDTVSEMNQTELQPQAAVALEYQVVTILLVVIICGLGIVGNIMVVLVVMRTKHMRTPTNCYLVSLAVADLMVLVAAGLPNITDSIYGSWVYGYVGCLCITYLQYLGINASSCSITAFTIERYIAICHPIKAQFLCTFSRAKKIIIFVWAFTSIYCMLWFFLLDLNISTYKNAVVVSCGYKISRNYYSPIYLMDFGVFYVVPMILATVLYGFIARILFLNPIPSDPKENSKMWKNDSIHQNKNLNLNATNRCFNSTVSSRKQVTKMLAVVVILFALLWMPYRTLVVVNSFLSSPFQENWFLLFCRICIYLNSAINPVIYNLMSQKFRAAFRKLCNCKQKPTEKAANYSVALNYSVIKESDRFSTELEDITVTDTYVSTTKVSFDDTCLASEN
In short: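 HEK 293EM cells stably expressing TRH-R1, grown in DMEM with 10 % FBS and hygromycin, were seeded at 1.5 × 10^5 cells/well. After 16 h they were calcium-phosphate co-transfected with CREB and a CREB-driven luciferase reporter. Various concentrations of test compound were added in 1 % FBS medium for 6 h at 37 °C. Lysate luminescence was then read for 10 s, with 0.4 mM luciferin and 2 mM ATP. Data are from duplicates in three experiments.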

TRH-R1 [2] = target: T1, TRH-R1; assay: Receptor binding assay, competition with [3H][Nτ
TRH-R2 [3] = assay: Signaling; assay type: cell-based; conditions: ratio of EC50 at TRH-R1 and TRH-R2
In short: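 HEK 293EM cells stably expressing TRH-R1 or TRH-R2 were co-transfected with CREB and a CREB-luciferase reporter by calcium phosphate. […] Lysates were read by luminescence (0.4 mM luciferin, 2 mM ATP, 10 s). EC50 (μM) was found at each subtype, mean ±SD, duplicates, three experiments.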

TRH-R2 [4] = assay: Receptor binding assay, competition with [3H][Nτ; conditions: ratio of Ki at TRH-R1 and TRH-R2; direction differs between compounds
mice [5] = assay: Pentylenetetrazole; assay type: in vivo; conditions: 10 μmol kg^−1 i.v. 10 min prior to PTZ 65 mg kg^−1 i.p.; mean ± SEM
mice [6] = assay: Maximal electric shock; assay type: in vivo; conditions: 10 μmol kg^−1 i.v. 10 min prior to MES 45 mA for 0.2 s; mean ± SEM
In short: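 Male Swiss albino mice (20–30 g, n = 6–8/group) received saline vehicle or test compound at 10 μmol kg−1 i.v. via the tail vein. MES (45 mA, corneal electrode, 0.2 s) was applied 10 min later, and the duration of tonic hind limb extension was recorded. Data were analysed by one-way ANOVA with Tukey test versus saline.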

For `NC(=O)[C@@H]1CCCN1C(=O)[C@H](CC1=CN2CC1=CC=CC=CC1CCN=C12)NC(=O)[C@@H]1CCC(=O)C1` (stereo partly drawn) [Compd 22 d, (1R)-3-Ocp-L-His(1-benzyl-2-cyclopropyl)-L-ProNH2], the “Sleep Time” value (Swiss albino mice) was 104.9 ± 5.5 min and the “Decrease in Sleep Time” value (Swiss albino mice) was −16.7%.

For `Cn1cc(C[C@H](NC(=O)[C@@H]2CCC(=O)C2)C(=O)N2CCC[C@H]2C(N)=O)nc1C(C)(C)C` [Compd 22 j, (1R)-3-Ocp-L-His(1-methyl-2-tert-butyl)-L-ProNH2], the “Sleep Time” value (Swiss albino mice) was 89.8 ± 3.0 min and the “Decrease in Sleep Time” value (Swiss albino mice) was −0.01%.

In the case of `CN1C=C(C[C@H](NC(=O)[C@@H]2CCCC(=O)N2)C(=O)N2CCC[C@H]2C(N)=O)C23CC4CC(CN=C12)CC(C4)C3` [Compd 16 m, L-pAad-L-His[1-methyl-2-(adamantan-1-yl)]-L-ProNH2], the “Sleep Time” value (Swiss albino mice) is reported as 76.0 ± 10.9 min and the “Decrease in Sleep Time” value (Swiss albino mice) is reported as 15.4%.

`Cn1cc(C[C@H](NC(=O)[C@@H]2CCCC(=O)N2)C(=O)N2CCC[C@H]2C(N)=O)nc1C(C)(C)C` [Compd 16 j, L-pAad-L-His(1-methyl-2-tert-butyl)-L-Pro-NH2] was tested, and the EC50 (TRH-R1 [1]) was over 50 µM, the “Sleep Time” value (Swiss albino mice) was 93.1 ± 4.5 min and the “Decrease in Sleep Time” value (Swiss albino mice) was −3.6%. It also gave a Ki (TRH-R1 [2]) of over 50 µM.

In the case of `CC(C)n1cnc(C[C@H](NC(=O)[C@@H]2CCC(=O)C2)C(=O)N2CCC[C@H]2C(N)=O)c1` [Compd 21 d, (1R)-3-Ocp-L-His(1-isopropyl)-L-ProNH2], the EC50 (TRH-R1 [1]) is reported as over 50 µM, the “Sleep Time” value (Swiss albino mice) is reported as 123.2 ± 5.9 min and the “Decrease in Sleep Time” value (Swiss albino mice) is reported as −36.8%. It also gave a Ki (TRH-R1 [2]) of over 50 µM.

With `CC(C)c1nc(C[C@H](NC(=O)[C@@H]2CCCC(=O)N2)C(=O)N2CCC[C@H]2C(N)=O)cn1C` [Compd 16 i, L-pAad-L-His(1-methyl-2-isopropyl)-L-ProNH2] the “Sleep Time” value (Swiss albino mice) was 124.3 ± 5.8 min and the “Decrease in Sleep Time” value (Swiss albino mice) was −38.2%.

For `Cn1cc(C[C@H](NC(=O)[C@@H]2CCC(=O)N2)C(=O)N2CCC[C@H]2C(N)=O)nc1C(C)(C)C` [Compd 10 c, L-pGlu-L-His(1-methyl-2-tert-butyl)-L-ProNH2], the EC50 (TRH-R1 [1]) was over 50 µM, the “Sleep Time” value (Swiss albino mice) was 59.6 ± 5.5 min and the “Decrease in Sleep Time” value (Swiss albino mice) was 32.5%. For the same molecule, the Ki (TRH-R1 [2]) was over 50 µM.

For `CCCc1nc(C[C@H](NC(=O)[C@@H]2CCCC(=O)N2)C(=O)N2CCC[C@H]2C(N)=O)cn1C` [Compd 16 h, L-pAad-L-His(1-methyl-2-propyl)-L-ProNH2], the “Sleep Time” value (Swiss albino mice) was 98.1 ± 9.4 min and the “Decrease in Sleep Time” value (Swiss albino mice) was −9.1%.

`CCCn1cnc(C[C@H](NC(=O)[C@@H]2CCC(=O)C2)C(=O)N2CCC[C@H]2C(N)=O)c1` [Compd 21 c, (1R)-3-Ocp-L-His(1-propyl)-L-ProNH2] was tested, and the EC50 (TRH-R1 [1]) was 4.6 µM, the “Fold Selectivity (EC50)” value (TRH-R2 [3]) was 4 and the “Fold Selectivity (Ki)” value (TRH-R2 [4]) was 1.5. The Ki (TRH-R1 [2]) was 8.1 µM, the “PTZ: Clonic Convulsions Frequency” value (mice [5]) was 1.3 ± 0.21 min⁻¹ and the “PTZ: Clonic Convulsions Onset” value (mice [5]) was 68 ± 3 s. For the same molecule, the “MES: Hind Limb Extension Duration” value (mice [6]) was 12.3 ± 0.90 s.

In the case of `CC(C)c1nc(C[C@H](NC(=O)[C@@H]2CCC(=O)C2)C(=O)N2CCC[C@H]2C(N)=O)cn1C` [Compd 22 i, (1R)-3-Ocp-L-His(1-methyl-2-isopropyl)-L-ProNH2], the “Sleep Time” value (Swiss albino mice) is reported as 39.8 ± 5.5 ^[b, ^c] min, the “Decrease in Sleep Time” value (Swiss albino mice) is reported as 55.6% and the Ki (TRH-R1 [2]) is reported as over 50 µM.

`CCCc1nc(C[C@H](NC(=O)[C@@H]2CCC(=O)C2)C(=O)N2CCC[C@H]2C(N)=O)cn1C` [Compd 22 h, (1R)-3-Ocp-L-His(1-methyl-2-propyl)-L-ProNH2] was tested, and the EC50 (TRH-R1 [1]) was over 50 µM, the “Sleep Time” value (Swiss albino mice) was 80.2 ± 2.4 min and the “Decrease in Sleep Time” value (Swiss albino mice) was 10.7%. It also gave a Ki (TRH-R1 [2]) of over 50 µM.

For `CC(C)(C)C1=NC=CC=CC=C2CN1C=C2C[C@H](NC(=O)[C@@H]1CCC(=O)C1)C(=O)N1CCC[C@H]1C(N)=O` [Compd 22 c, (1R)-3-Ocp-L-His(1-benzyl-2-tert-butyl)-L-ProNH2], the “Sleep Time” value (Swiss albino mice) was 91.6 ± 3.8 min and the “Decrease in Sleep Time” value (Swiss albino mice) was −1.9%.

For `CC(C)c1nc(C[C@H](NC(=O)[C@@H]2CCC(=O)N2)C(=O)N2CCC[C@H]2C(N)=O)cn1C` [Compd 10 b, L-pGlu-L-His(1-methyl-2-isopropyl)-L-ProNH2], the EC50 (TRH-R1 [1]) was over 50 µM, the “Sleep Time” value (Swiss albino mice) was 66.2 ± 9.8 min and the “Decrease in Sleep Time” value (Swiss albino mice) was 25.1%. The “effect on pentobarbital-induced sleeping time (in words)” value (from here on “effect”) (Swiss albino mice) was “significant decrease in sleeping time” and the Ki (TRH-R1 [2]) was over 50 µM.

`Cn1cnc(C[C@H](NC(=O)[C@@H]2CCC(=O)C2)C(=O)N2CCC[C@H]2C(N)=O)c1` [Compd 21 a, (1 R)-3-Ocp-L-His(1-methyl)-L-ProNH2] was tested, and the EC50 (TRH-R1 [1]) was 0.05 µM, the “Fold Selectivity (EC50)” value (TRH-R2 [3]) was 24 and the “Fold Selectivity (Ki)” value (TRH-R2 [4]) was 10.6. The Ki (TRH-R1 [2]) was 0.17 µM, the “decrease in binding affinity for TRH-R1 relative to TRH” value (TRH-R1 [2]; Ki compared with TRH) was 10 fold and the “PTZ: Clonic Convulsions Frequency” value (mice [5]) was 1.3 ± 0.33 min⁻¹. The “PTZ: Clonic Convulsions Onset” value (mice [5]) was 153 ± 7 ^*^, ^** s and the “MES: Hind Limb Extension Duration” value (mice [6]) was 10.0 ± 0.60 s.

With `CCn1cnc(C[C@H](NC(=O)[C@@H]2CCC(=O)C2)C(=O)N2CCC[C@H]2C(N)=O)c1` [Compd 21 b, (1R)-3-Ocp-L-His(1-ethyl)-L-ProNH2] the EC50 (TRH-R1 [1]) was 0.14 µM, the “Fold Selectivity (EC50)” value (TRH-R2 [3]) was 4.7 and the “Fold Selectivity (Ki)” value (TRH-R2 [4]) was 3.2. For the same molecule, the Ki (TRH-R1 [2]) was 0.1 µM, the “PTZ: Clonic Convulsions Frequency” value (mice [5]) was 1.3 ± 0.21 min⁻¹ and the “PTZ: Clonic Convulsions Onset” value (mice [5]) was 149 ± 8 ^*^, ^** s. The “MES: Hind Limb Extension Duration” value (mice [6]) was 11.3 ± 1.4 s.

For `CN1C=C(C[C@H](NC(=O)[C@@H]2CCCC(=O)N2)C(=O)N2CCC[C@H]2C(N)=O)C2CCCCN=C21` (stereo partly drawn) [Compd 16 k], the “Sleep Time” value (Swiss albino mice) was 108.1 ± 14.4 min and the “Decrease in Sleep Time” value (Swiss albino mice) was −20.2%.

In the case of `NC(=O)[C@@H]1CCCN1C(=O)[C@H](CC1=CN2CC1=CC=CC=CC1CCCCN=C12)NC(=O)[C@@H]1CCC(=O)N1` (stereo partly drawn) [Compd 10 l, L-pGlu-L-His(1-benzyl-2-cyclopentyl)-L-ProNH2], the “Sleep Time” value (Swiss albino mice) is reported as 163.3 ± 18.7 ^[b, ^c] min, the “Decrease in Sleep Time” value (Swiss albino mice) is reported as −84.7% and the “effect” value (Swiss albino mice) is reported as “increased the sleeping time significantly”.

For `CCCC1=NC=CC=CC=C2CN1C=C2C[C@H](NC(=O)[C@@H]1CCC(=O)N1)C(=O)N1CCC[C@H]1C(N)=O` [Compd 10 h, L-pGlu-L-His(1-benzyl-2-propyl)-L-ProNH2], the “Sleep Time” value (Swiss albino mice) was 105.1 ± 5.76 min, the “Decrease in Sleep Time” value (Swiss albino mice) was −18.8% and the “effect” value (Swiss albino mice) was “increased the sleeping time significantly”.

With `CCCc1nc(C[C@H](NC(=O)[C@@H]2CCC(=O)N2)C(=O)N2CCC[C@H]2C(N)=O)cn1C` [Compd 10 a, L-pGlu-L-His(1-methyl-2-propyl)-L-ProNH2] the EC50 (TRH-R1 [1]) was 0.29 µM, the “Fold Selectivity (EC50)” value (TRH-R2 [3]) was 11 and the “Sleep Time” value (Swiss albino mice) was 41.7 ± 6.1 ^[b] min. For the same molecule, the “Decrease in Sleep Time” value (Swiss albino mice) was 52.7%, the “effect” value (Swiss albino mice) was “significant decrease in sleeping time” and the “Fold Selectivity (Ki)” value (TRH-R2 [4]) was 1.9. It also gave a Ki (TRH-R1 [2]) of 0.32 µM.

For `CN1C=C(C[C@H](NC(=O)[C@@H]2CCC(=O)C2)C(=O)N2CCC[C@H]2C(N)=O)C2CCCCCN=C21` (stereo partly drawn) [Compd 22 k, (1R)-3-Ocp-L-His(1-methyl-2-cyclohexyl)-L-ProNH2], the “Sleep Time” value (Swiss albino mice) was 106.2 ± 3.0 min and the “Decrease in Sleep Time” value (Swiss albino mice) was −18.1%.
